Source: ChEMBL document CHEMBL5724801, “EUbOPEN Chemogenomics Library - Multiplex” (2024)
Values joined by “and” are separate entries in the source; they are usually repeats but may differ in a detail not shown here. Equal values may be shown once.

Columns and labels:
Format in all cases: toxicity, cell-based
[1] = system: HEK-293T; assay: Multiplex assay against HEK293T; details: human
Procedure, shortened: (§1)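 Values for tubulin, mitochondrial-mass and membrane-permeability phenotypes are per cents of cells with healthy nuclei. These cells were identified by CellPathfinder machine-learning gating of live cells that had been stained at seeding with Hoechst33342, BioTracker Green Microtubule Cytoskeleton Dye, MitoTracker Red and Annexin V Alexa Fluor 680 and imaged on a CQ1 microscope at 37°C and 5% CO2 after compound addition. The gating first set Hoechst high-intensity objects apart from normal cells, then split normal cells into healthy, pyknosed or fragmented nuclei, and pyknosed cells into mitotic or apoptotic.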

[2] = system: Fibroblast; assay: Multiplex assay against human fibroblast; procedure, shortened: as §1
[3] = system: U2OS; assay: Multiplex assay against U2OS; details: human; procedure, shortened: as §1
[4] = 12 h, 1 µM, compound concentration 1 uM
[5] = 12 h, 10 µM, compound concentration 10 uM
[6] = 24 h, 1 µM, compound concentration 1 uM
[7] = 24 h, 10 µM, compound concentration 10 uM
[8] = 48 h, 1 µM, compound concentration 1 uM
[9] = 48 h, 10 µM, compound concentration 10 uM

COc1ccc2[nH]c(I)c(CCNC(C)=O)c2c1 [IODOMELATONIN]
Population Apoptotic (%) [1, 4]: 42% and 59%
Population Fragmented Nuclei (%) [1, 4]: 4% and 5%
Population Healthy Nuclei (%) [1, 4]: 80% and 84%
Population Hoechst High Intensity Objects (%) [1, 4]: 5% and 7%
Population Membrane Permeable-Phenotype (%) [1, 4]: 1% and 0%
Population Mitochondria Different-Phenotype (%) [1, 4]: 43% and 64%
Population Mitotic Cells (%) [1, 4]: 57% and 40%
Population Normal (%) [1, 4]: 94% and 92%
Population Pyknosed Nuclei (%) [1, 4]: 14% and 10%
Population Tubulin-Different-Phenotype (%) [1, 4]: 35% and 32%
Total Cell Count [1, 4]: 388 and 400
Population Apoptotic (%) [1, 5]: 38% and 46%
Population Fragmented Nuclei (%) [1, 5]: 11% and 8%
Population Healthy Nuclei (%) [1, 5]: 77%
Population Hoechst High Intensity Objects (%) [1, 5]: 8% and 12%
Population Membrane Permeable-Phenotype (%) [1, 5]: 0%
Population Mitochondria Different-Phenotype (%) [1, 5]: 52% and 62%
Population Mitotic Cells (%) [1, 5]: 61% and 53%
Population Normal (%) [1, 5]: 91% and 87%
Population Pyknosed Nuclei (%) [1, 5]: 10% and 14%
Population Tubulin-Different-Phenotype (%) [1, 5]: 29% and 25%
Total Cell Count [1, 5]: 445 and 316
Population Apoptotic (%) [1, 6]: 38% and 44%
Population Fragmented Nuclei (%) [1, 6]: 8% and 9%
Population Healthy Nuclei (%) [1, 6]: 80% and 78%
Population Hoechst High Intensity Objects (%) [1, 6]: 3% and 8%
Population Membrane Permeable-Phenotype (%) [1, 6]: 1% and 0%
Population Mitochondria Different-Phenotype (%) [1, 6]: 24% and 37%
Population Mitotic Cells (%) [1, 6]: 61% and 55%
Population Normal (%) [1, 6]: 96% and 91%
Population Pyknosed Nuclei (%) [1, 6]: 11%
Population Tubulin-Different-Phenotype (%) [1, 6]: 23% and 14%
Total Cell Count [1, 6]: 511 and 497
Population Apoptotic (%) [1, 7]: 32% and 40%
Population Fragmented Nuclei (%) [1, 7]: 11% and 5%
Population Healthy Nuclei (%) [1, 7]: 77% and 81%
Population Hoechst High Intensity Objects (%) [1, 7]: 5% and 9%
Population Membrane Permeable-Phenotype (%) [1, 7]: 1% and 0%
Population Mitochondria Different-Phenotype (%) [1, 7]: 31% and 48%
Population Mitotic Cells (%) [1, 7]: 67% and 59%
Population Normal (%) [1, 7]: 94% and 90%
Population Pyknosed Nuclei (%) [1, 7]: 10% and 12%
Population Tubulin-Different-Phenotype (%) [1, 7]: 25% and 21%
Total Cell Count [1, 7]: 568 and 360
Population Apoptotic (%) [1, 8]: 26% and 31%
Population Fragmented Nuclei (%) [1, 8]: 12%
Population Healthy Nuclei (%) [1, 8]: 79%
Population Hoechst High Intensity Objects (%) [1, 8]: 4% and 5%
Population Membrane Permeable-Phenotype (%) [1, 8]: 1%
Population Mitochondria Different-Phenotype (%) [1, 8]: 19% and 22%
Population Mitotic Cells (%) [1, 8]: 73% and 68%
Population Normal (%) [1, 8]: 95% and 94%
Population Pyknosed Nuclei (%) [1, 8]: 7% and 8%
Population Tubulin-Different-Phenotype (%) [1, 8]: 16% and 14%
Total Cell Count [1, 8]: 770 and 622
Population Apoptotic (%) [1, 9]: 23% and 25%
Population Fragmented Nuclei (%) [1, 9]: 16% and 15%
Population Healthy Nuclei (%) [1, 9]: 77% and 75%
Population Hoechst High Intensity Objects (%) [1, 9]: 1% and 2%
Population Membrane Permeable-Phenotype (%) [1, 9]: 1% and 0%
Population Mitochondria Different-Phenotype (%) [1, 9]: 16% and 24%
Population Mitotic Cells (%) [1, 9]: 76% and 74%
Population Normal (%) [1, 9]: 98% and 97%
Population Pyknosed Nuclei (%) [1, 9]: 5% and 9%
Population Tubulin-Different-Phenotype (%) [1, 9]: 11% and 16%
Total Cell Count [1, 9]: 860 and 613
Population Apoptotic (%) [2, 4]: 53% and 32%
Population Fragmented Nuclei (%) [2, 4]: 15% and 23%
Population Healthy Nuclei (%) [2, 4]: 64% and 60%
Population Hoechst High Intensity Objects (%) [2, 4]: 2% and 5%
Population Membrane Permeable-Phenotype (%) [2, 4]: 4% and 7%
Population Mitochondria Different-Phenotype (%) [2, 4]: 4% and 3%
Population Mitotic Cells (%) [2, 4]: 46% and 68%
Population Normal (%) [2, 4]: 97% and 94%
Population Pyknosed Nuclei (%) [2, 4]: 19% and 15%
Population Tubulin-Different-Phenotype (%) [2, 4]: 28% and 33%
Total Cell Count [2, 4]: 137 and 173
Population Apoptotic (%) [2, 5]: 35% and 30%
Population Fragmented Nuclei (%) [2, 5]: 14% and 38%
Population Healthy Nuclei (%) [2, 5]: 64% and 44%
Population Hoechst High Intensity Objects (%) [2, 5]: 2% and 3%
Population Membrane Permeable-Phenotype (%) [2, 5]: 2% and 5%
Population Mitochondria Different-Phenotype (%) [2, 5]: 6% and 0%
Population Mitotic Cells (%) [2, 5]: 64% and 69%
Population Normal (%) [2, 5]: 97% and 96%
Population Pyknosed Nuclei (%) [2, 5]: 21% and 17%
Population Tubulin-Different-Phenotype (%) [2, 5]: 20% and 43%
Total Cell Count [2, 5]: 148 and 157
Population Apoptotic (%) [2, 6]: 62% and 57%
Population Fragmented Nuclei (%) [2, 6]: 16% and 26%
Population Healthy Nuclei (%) [2, 6]: 63% and 57%
Population Hoechst High Intensity Objects (%) [2, 6]: 0% and 5%
Population Membrane Permeable-Phenotype (%) [2, 6]: 0% and 6%
Population Mitochondria Different-Phenotype (%) [2, 6]: 7%
Population Mitotic Cells (%) [2, 6]: 37% and 42%
Population Normal (%) [2, 6]: 99% and 94%
Population Pyknosed Nuclei (%) [2, 6]: 20% and 15%
Population Tubulin-Different-Phenotype (%) [2, 6]: 27% and 39%
Total Cell Count [2, 6]: 134 and 176
Population Apoptotic (%) [2, 7]: 35% and 24%
Population Fragmented Nuclei (%) [2, 7]: 16% and 38%
Population Healthy Nuclei (%) [2, 7]: 58% and 41%
Population Hoechst High Intensity Objects (%) [2, 7]: 2% and 4%
Population Membrane Permeable-Phenotype (%) [2, 7]: 1% and 10%
Population Mitochondria Different-Phenotype (%) [2, 7]: 4% and 1%
Population Mitotic Cells (%) [2, 7]: 64% and 75%
Population Normal (%) [2, 7]: 97% and 95%
Population Pyknosed Nuclei (%) [2, 7]: 24% and 20%
Population Tubulin-Different-Phenotype (%) [2, 7]: 30% and 40%
Total Cell Count [2, 7]: 143 and 149
Population Apoptotic (%) [2, 8]: 76% and 42%
Population Fragmented Nuclei (%) [2, 8]: 16% and 30%
Population Healthy Nuclei (%) [2, 8]: 64% and 55%
Population Hoechst High Intensity Objects (%) [2, 8]: 3% and 4%
Population Membrane Permeable-Phenotype (%) [2, 8]: 0% and 5%
Population Mitochondria Different-Phenotype (%) [2, 8]: 4% and 0%
Population Mitotic Cells (%) [2, 8]: 23% and 57%
Population Normal (%) [2, 8]: 96% and 95%
Population Pyknosed Nuclei (%) [2, 8]: 18% and 13%
Population Tubulin-Different-Phenotype (%) [2, 8]: 22% and 40%
Total Cell Count [2, 8]: 147 and 163
Population Apoptotic (%) [2, 9]: 60% and 38%
Population Fragmented Nuclei (%) [2, 9]: 29% and 48%
Population Healthy Nuclei (%) [2, 9]: 56% and 38%
Population Hoechst High Intensity Objects (%) [2, 9]: 7% and 2%
Population Membrane Permeable-Phenotype (%) [2, 9]: 1% and 10%
Population Mitochondria Different-Phenotype (%) [2, 9]: 1% and 5%
Population Mitotic Cells (%) [2, 9]: 40% and 61%
Population Normal (%) [2, 9]: 92% and 98%
Population Pyknosed Nuclei (%) [2, 9]: 13% and 12%
Population Tubulin-Different-Phenotype (%) [2, 9]: 22% and 57%
Total Cell Count [2, 9]: 159 and 150
Population Apoptotic (%) [3, 4]: 68% and 37%
Population Fragmented Nuclei (%) [3, 4]: 19% and 11%
Population Healthy Nuclei (%) [3, 4]: 74% and 83%
Population Hoechst High Intensity Objects (%) [3, 4]: 2% and 0%
Population Membrane Permeable-Phenotype (%) [3, 4]: 4% and 5%
Population Mitochondria Different-Phenotype (%) [3, 4]: 3% and 1%
Population Mitotic Cells (%) [3, 4]: 31% and 62%
Population Normal (%) [3, 4]: 97% and 99%
Population Pyknosed Nuclei (%) [3, 4]: 5%
Population Tubulin-Different-Phenotype (%) [3, 4]: 1% and 2%
Total Cell Count [3, 4]: 282 and 156
Population Apoptotic (%) [3, 5]: 77% and 80%
Population Fragmented Nuclei (%) [3, 5]: 25% and 41%
Population Healthy Nuclei (%) [3, 5]: 64% and 54%
Population Hoechst High Intensity Objects (%) [3, 5]: 3% and 0%
Population Membrane Permeable-Phenotype (%) [3, 5]: 2% and 10%
Population Mitochondria Different-Phenotype (%) [3, 5]: 1% and 6%
Population Mitotic Cells (%) [3, 5]: 22% and 20%
Population Normal (%) [3, 5]: 96% and 99%
Population Pyknosed Nuclei (%) [3, 5]: 9% and 3%
Population Tubulin-Different-Phenotype (%) [3, 5]: 1% and 2%
Total Cell Count [3, 5]: 231 and 134
Population Apoptotic (%) [3, 6]: 86% and 80%
Population Fragmented Nuclei (%) [3, 6]: 16% and 15%
Population Healthy Nuclei (%) [3, 6]: 75% and 78%
Population Hoechst High Intensity Objects (%) [3, 6]: 1%
Population Membrane Permeable-Phenotype (%) [3, 6]: 3% and 8%
Population Mitochondria Different-Phenotype (%) [3, 6]: 1% and 0%
Population Mitotic Cells (%) [3, 6]: 13% and 20%
Population Normal (%) [3, 6]: 98%
Population Pyknosed Nuclei (%) [3, 6]: 8% and 5%
Population Tubulin-Different-Phenotype (%) [3, 6]: 2%
Total Cell Count [3, 6]: 354 and 179
Population Apoptotic (%) [3, 7]: 95% and 88%
Population Fragmented Nuclei (%) [3, 7]: 25% and 34%
Population Healthy Nuclei (%) [3, 7]: 66% and 59%
Population Hoechst High Intensity Objects (%) [3, 7]: 1%
Population Membrane Permeable-Phenotype (%) [3, 7]: 4% and 7%
Population Mitochondria Different-Phenotype (%) [3, 7]: 1% and 5%
Population Mitotic Cells (%) [3, 7]: 4% and 11%
Population Normal (%) [3, 7]: 98%
Population Pyknosed Nuclei (%) [3, 7]: 8% and 5%
Population Tubulin-Different-Phenotype (%) [3, 7]: 1% and 2%
Total Cell Count [3, 7]: 273 and 153
Population Apoptotic (%) [3, 8]: 92% and 86%
Population Fragmented Nuclei (%) [3, 8]: 12% and 13%
Population Healthy Nuclei (%) [3, 8]: 79% and 81%
Population Hoechst High Intensity Objects (%) [3, 8]: 1%
Population Membrane Permeable-Phenotype (%) [3, 8]: 5% and 4%
Population Mitochondria Different-Phenotype (%) [3, 8]: 2%
Population Mitotic Cells (%) [3, 8]: 7% and 13%
Population Normal (%) [3, 8]: 98%
Population Pyknosed Nuclei (%) [3, 8]: 7% and 5%
Population Tubulin-Different-Phenotype (%) [3, 8]: 3%
Total Cell Count [3, 8]: 509 and 284
Population Apoptotic (%) [3, 9]: 97% and 100%
Population Fragmented Nuclei (%) [3, 9]: 21% and 29%
Population Healthy Nuclei (%) [3, 9]: 68% and 65%
Population Hoechst High Intensity Objects (%) [3, 9]: 2% and 0%
Population Membrane Permeable-Phenotype (%) [3, 9]: 5% and 7%
Population Mitochondria Different-Phenotype (%) [3, 9]: 0% and 5%
Population Mitotic Cells (%) [3, 9]: 2% and 0%
Population Normal (%) [3, 9]: 97% and 99%
Population Pyknosed Nuclei (%) [3, 9]: 9% and 5%
Population Tubulin-Different-Phenotype (%) [3, 9]: 2% and 4%
Total Cell Count [3, 9]: 373 and 209
